Results taken from ChEMBL document CHEMBL2203198, “Prodrugs of a CXC Chemokine-12 (CXCL12) Neutraligand Prevent Inflammatory Reactions in an Asthma Model in Vivo” (ACS Med Chem Lett, 2012).
Converted amounts (≈) assume the structure as drawn. The source made the active and inactive calls. No cut-off for these calls is given here.

Tests used:
[1] = target: T1, C-X-C chemokine receptor type 4 (Homo sapiens, UniProt P61073); experiment: Inhibition of EGFP-tagged human CXCR4 expressed in HEK293 cells assessed as inhibition of CXCL12-TR binding at 5 uM incubated for 5 mins prior to CXCL12-TR addition by FRET assay; assay type: cell-based
T1 sequence (P61073 whole entry): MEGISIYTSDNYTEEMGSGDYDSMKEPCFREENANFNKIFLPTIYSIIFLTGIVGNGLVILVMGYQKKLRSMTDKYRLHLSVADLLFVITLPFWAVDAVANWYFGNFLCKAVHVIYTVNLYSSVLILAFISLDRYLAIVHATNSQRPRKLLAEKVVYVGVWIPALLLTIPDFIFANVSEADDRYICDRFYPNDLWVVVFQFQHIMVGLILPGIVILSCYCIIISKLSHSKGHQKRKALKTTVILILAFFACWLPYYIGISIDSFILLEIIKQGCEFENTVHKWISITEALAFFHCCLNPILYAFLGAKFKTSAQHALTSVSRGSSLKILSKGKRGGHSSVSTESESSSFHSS
Outline: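 Binding of Texas Red-labelled CXCL12 (100 nM) to EGFP-tagged CXCR4 read by FRET as real-time decline of EGFP emission at 510 nm. Compound tested at 5 μM; percent inhibition of binding reported.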

[2] = Half life in mouse lung homogenate by LC-MS analysis; assay type: ADME, tissue-based
Outline: (§1)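 Freshly prepared compound solutions (10 μM) incubated at 37 °C in PBS, mouse serum or mouse lung homogenate. Parent and released product followed by LC-MS, RP-HPLC on C18 with ammonium acetate pH 7.4/acetonitrile gradient, 365 nm detection. Half-life taken from disappearance over time.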

Mus musculus [3] = experiment: Prodrug activation in ovalbumin sensitized Balb/c mouse hypereosinophilia model assessed as chalcone-4 release in lungs at 30 nmol/kg administered intranasally; assay type: organism-based; settings: in vivo, inhaled_or_intranasal
Mus musculus [4] = experiment: Antiinflammatory activity in ovalbumin sensitized Balb/c mouse hypereosinophilia model assessed as inhibition of lymphocyte recruitment at 30 nmol/kg administered intranasally 2 hrs prior to ovalbumin challenge measured 24 hrs post the last ovalbumin challenge by BAL analysis; assay type: functional, organism-based
Outline: (§2)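 8-day airway hypereosinophilia model in OVA-sensitized mice; OVA (10 μg in 25 μL saline, 12.5 μL/nostril) given intranasally on days 5, 6, 7 under ip ketamine 50 mg/kg/xylazine 3.33 mg/kg. Compound in PBS (25 μL) given intranasally 2 h before each challenge. BAL cell counts by hemocytometer plus Hemacolor-stained cytospin differentials (≥400 cells), as absolute numbers; n = 6 mice/group.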

[5] = Half life in PBS buffer by LC-MS analysis; assay type: physicochemical; outline: as §1
Mus musculus [6] = experiment: Antiinflammatory activity in ovalbumin sensitized Balb/c mouse hypereosinophilia model assessed as inhibition of macrophage recruitment at 30 nmol/kg administered intranasally 2 hrs prior to ovalbumin challenge measured 24 hrs post the last ovalbumin challenge by BAL analysis; assay type: functional, organism-based; outline: as §2
[7] = Half life in mouse serum by LC-MS analysis; assay type: ADME, cell-free; outline: as §1
Mus musculus [8] = experiment: Antiinflammatory activity in ovalbumin sensitized Balb/c mouse hypereosinophilia model assessed as inhibition of eosinophil recruitment at 22 nmol/kg administered intranasally 2 hrs prior to ovalbumin challenge for 3 days; assay type: functional; outline: as §2
Mus musculus [9] = experiment: Antiinflammatory activity in ovalbumin sensitized Balb/c mouse hypereosinophilia model assessed as inhibition of neutrophil recruitment at 22 nmol/kg administered intranasally 2 hrs prior to ovalbumin challenge for 3 days; assay type: functional, organism-based; outline: as §2
Mus musculus [10] = experiment: Antiinflammatory activity in ovalbumin sensitized Balb/c mouse hypereosinophilia model assessed as inhibition of lymphocyte recruitment at 22 nmol/kg administered intranasally 2 hrs prior to ovalbumin challenge for 3 days; assay type: functional, organism-based; outline: as §2
Mus musculus [11] = experiment: Antiinflammatory activity in ovalbumin sensitized Balb/c mouse hypereosinophilia model assessed as inhibition of macrophage recruitment at 22 nmol/kg administered intranasally 2 hrs prior to ovalbumin challenge for 3 days; assay type: functional, organism-based; outline: as §2
[12] = Solubility of the compound in HEPES buffer at pH 7.4 after 24 hrs; assay type: physicochemical
Outline: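 Thermodynamic solubility in aqueous HEPES buffer, pH 7.4, 22 °C, after 24 h incubation; tested up to 30 mM.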

Mus musculus [13] = experiment: Antiinflammatory activity in ovalbumin sensitized Balb/c mouse hypereosinophilia model assessed as inhibition of neutrophil recruitment at 30 nmol/kg administered intranasally 2 hrs prior to ovalbumin challenge measured 24 hrs post the last ovalbumin challenge by BAL analysis; assay type: functional, organism-based; outline: as §2
Mus musculus [14] = experiment: Antiinflammatory activity in ovalbumin sensitized Balb/c mouse hypereosinophilia model assessed as inhibition of eosinophil recruitment administered intranasally 2 hrs prior to ovalbumin challenge for 3 days; assay type: functional, organism-based; outline: as §2
Mus musculus [15] = experiment: Prodrug activation in ovalbumin sensitized Balb/c mouse hypereosinophilia model assessed as chalcone-4 release in lungs at 22 nmol/kg administered intranasally after 15 mins; assay type: organism-based; settings: in vivo, inhaled_or_intranasal, 0.25 h
Outline: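 LC-MS detection of released parent chalcone in mouse lung tissue 15 min after intranasal dosing of prodrug.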

Mus musculus [16] = experiment: Antiinflammatory activity in ovalbumin sensitized Balb/c mouse hypereosinophilia model assessed as inhibition of eosinophil recruitment at 30 nmol/kg administered intranasally 2 hrs prior to ovalbumin challenge measured 24 hrs post the last ovalbumin challenge by BAL analysis; assay type: functional; settings: inhaled or nasal; outline: as §2
[17] = target: T1, C-X-C chemokine receptor type 4; experiment: Inhibition of EGFP-tagged human CXCR4 expressed in HEK293 cells assessed as inhibition of CXCL12-TR binding incubated for 5 mins prior to CXCL12-TR addition by FRET assay; assay type: cell-based

| inhibition [1] | half-life [2] | half-life [5] | half-life [7] | solubility at 24 h [12] | Ki [17] | Structure (SMILES) | Drug metabolism (Mus musculus [3]) | inhibition (Mus musculus [4]) | inhibition (Mus musculus [6]) | inhibition in vivo at 0.022 µmol/kg (Mus musculus [8]; inhaled or nasal) | inhibition (Mus musculus [9]) | inhibition (Mus musculus [10]) | inhibition (Mus musculus [11]) | inhibition (Mus musculus [13]) | IC50 (Mus musculus [14]) | Drug metabolism (Mus musculus [15]) | inhibition in vivo at 0.03 µmol/kg (Mus musculus [16]) | inhibition (Mus musculus [8]) |
| --- | --- | --- | --- | --- | --- | --- | --- | --- | --- | --- | --- | --- | --- | --- | --- | --- | --- | --- |
| 5% | < 15 min | > 600 min | 120 min | > 30000 µM |  | COc1cc(/C=C/C(=O)c2ccc(Cl)cc2)ccc1OP(=O)([O-])[O-].[Na+].[Na+] | Active | Active | inactive | 56% | Active | Active | inactive | Active | 10 nmol/kg | Active | 64% |  |
| 90% | > 360 min | > 600 min | > 600 min | 9 µM (≈ 2.6 µg/mL) | 53 nM | COc1cc(/C=C/C(=O)c2ccc(Cl)cc2)ccc1O | Active |  |  |  | inactive | inactive | inactive |  |  |  |  | inactive |
| 4% | 30 min | > 600 min | > 600 min | 1430 µM |  | COc1cc(/C=C/C(=O)c2ccc(Cl)cc2)ccc1OS(=O)(=O)[O-].[Na+] | Active | Active | inactive |  |  |  |  | Active |  |  | 69% |  |
| 15% | < 5 min | 12 min | < 5 min | 42 µM |  | COc1cc(/C=C/C(=O)c2ccc(Cl)cc2)ccc1OC(=O)[C@H](N)CO.Cl | Active | Active | inactive |  |  |  |  | Active |  |  | 67% |  |
